According to PubChem BioAssay:
Inconclusive results are not listed.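 The calls were made as follows, unless noted: active = RAM network inhibition above 8.4% in each of two replicates, 3 SD over the compound average; inconclusive = above 8.4% inhibition in only one replicate; inactive = 8.4% inhibition or less in each replicate.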

Tests used:
[1] = OD615 S. cerevisiae growth inhibition, permissive medium, pilot counter-assay, permissive growth control for S. cerevisiae lifespan shortening project (AID 705;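 active = growth inhibition above 25% in both replicates, a cutoff set 3 SD above the mean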); details: OD615, 24 h, at 10 µM, active compounds read high
Summary of the method: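 System: engineered DeaD yeast; Medium: permissive raffinose/galactose medium; Compound dosing: 10 µM single dose, 0.25% DMSO; Incubation: 4 h cell pre-growth, 24 h exposure at 30 °C; Technique: OD at 615 nm; Evaluation: growth inhibition from lowered OD615 after 24 h.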

[2] = Restrictive medium S. cerevisiae growth inhibition, OD615, pilot screen of yeast lifespan reduction project, restrictive growth control (AID 706;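 active = growth inhibition above a set limit, 3 SD over mean compound inhibition, in both replicates, cut at about 43% in these data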;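 also: modified DeaD lifespan yeast strain shifted to restrictive glucose medium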); details: OD615, 48 h, at 10 µM, active compounds read high
Summary of the method: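 Material: modified S. cerevisiae; buffer or medium: CSMM-D glucose medium; doses: one concentration, 10 µM final, 0.25% DMSO; incubation: 48 h compound exposure at 30 °C; detection: optical density at 615 nm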

[3] = viability gain of MRP-1-high H69AR cells under doxorubicin, pilot screen, MRP-1 activator project, CellTiter-Glo, duplicate (AID 807;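 active = viability increase at or above a cutoff of the median across tested compounds plus 3 SD, cut at about 8.5% in these data, passing the limit was not always enough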;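 also: compound pretreatment 18-22 h then 72 h combined with doxorubicin; 0% = doxorubicin alone and 100% = vehicle without doxorubicin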); details: H69AR viability with doxorubicin, CellTiter-Glo luminescence; at 10 µM; active compounds read high
[4] = growth suppression of beta-catenin knockout HCT116, pilot screen, human colon tumor cells (AID 823;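 active = cell viability at or below a set limit in both duplicate runs, the limit being the all-compound median minus 4 SD, cut at about 23% in these data, passing the limit was not always enough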;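 also: 0% = wells killed by 20 µM Hyamine and 100% = untreated DMSO cell wells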); details: CellTiter-Glo, 60 h, at 10 µM, active compounds read low
[5] = growth suppression of PTEN-deleted HCT116, pilot screen, cell-based, HCT116 clonal line, CellTiter-Glo (AID 824;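 active = viability at or below 27.92% in each of two runs, the all-compound median minus 4 SD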;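 also: 0% = 20 µM Hyamine control and 100% = vehicle cell control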); details: 60 h, at 10 µM, active compounds read low
[6] = inhibitors of the yeast RAM network, pilot screen, dse1pr::URA3 reporter, 5-FOA selection (AID 869;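 active = inhibition over a set limit, the all-compound mean plus 3 SD, in both replicate runs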;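 also: 0% = DMSO wells with no growth and 100% = 10 µM 1-NA-PP1 with full growth; RAM network block rescues cells from 5-FOA so hits raise OD615 growth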); details: S. cerevisiae dse1pr::URA3 5-FOA growth, OD615, 2 d; at 10 µM; active compounds read high; strain carries analog-sensitive mutant Cbk1 kinase
[7] = RAM signaling pathway blockade in yeast – S. cerevisiae, Pdr1DBD-CYC8 efflux-inhibited sensitized strain, primary screen (AID 1298);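 also: 0% = DMSO untreated cells without growth and 100% = 10 µM 1-NA-PP1 full growth; higher means more yeast growth rescued from 5-FOA killing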; details: S. cerevisiae cbk1-as DSE1-URA3 strain, 5-FOA growth OD615, 2 d; at 50 µM; active compounds read high

Cc1ccc(-c2nc(CS(=O)CC(=O)NCCN3CCCC3)c(C)o2)cc1 (stereo unspecified)
inactive: growth inhibition [1] -8.03% | growth inhibition [2] -5.56% | viability increase [3] -2.7% | viability [4] 86.4% | viability [5] 99.3% | inhibition [6] 0.18% | RAM network inhibition [7] 0.43%

CCC1Oc2ccc(C)cc2N(CC(=O)NCCc2ccc(OC)c(OC)c2)C1=O (stereo unspecified)
inactive: growth inhibition [1] -6.91% | growth inhibition [2] 3.82% | viability increase [3] -0.77% | viability [4] 95.2% | viability [5] 92.4% | inhibition [6] 1.23% | RAM network inhibition [7] -0.46%

COc1ccccc1N(CC(=O)N1CCCCCC1)S(C)(=O)=O
inactive: growth inhibition [1] -11.6% | growth inhibition [2] -10.7% | viability increase [3] -1.57% | viability [4] 89.1% | viability [5] 92.5% | inhibition [6] 0.495% | RAM network inhibition [7] 2.63%

N#Cc1c2n(c3c(=O)n(CC(=O)c4ccc(Br)cc4)cnc13)CCCC2
inactive: growth inhibition [1] -18.3% | growth inhibition [2] -5.47% | viability increase [3] -0.17% | viability [4] 86.1% | viability [5] 86% | inhibition [6] 0.885% | RAM network inhibition [7] 2.03%

Cn1c(=O)n(C)c2cc(S(=O)(=O)O)ccc21
inactive: growth inhibition [1] 5.19% | growth inhibition [2] 4.85% | viability increase [3] -1.08% | viability [4] 97% | viability [5] 95% | inhibition [6] 1.38% | RAM network inhibition [7] 0.76%

Cn1c(NC(=O)CC(C)(C)C)cc(=O)n(C)c1=O
inactive: growth inhibition [1] -2.31% | growth inhibition [2] -7.82% | viability increase [3] -0.07% | viability [4] 104% | viability [5] 105% | inhibition [6] 3.15% | RAM network inhibition [7] -1.17%

COc1ccc2c(c1OC)C(=O)OC2Nc1ccccn1 (stereo unspecified)
inactive: growth inhibition [1] 10.3% | growth inhibition [2] -7.84% | viability increase [3] -2.18% | viability [4] 102% | viability [5] 99.7% | inhibition [6] 1.34% | RAM network inhibition [7] 1.17%

CC1CCN(S(=O)(=O)N2CCC(C(=O)N3CCC(N(C)CC4CCCO4)CC3)CC2)CC1 (stereo unspecified)
inactive: growth inhibition [1] -0.85% | growth inhibition [2] -5.09% | viability increase [3] -1.16% | viability [4] 90.6% | viability [5] 95.3% | inhibition [6] 2.09% | RAM network inhibition [7] 0.73%

COCc1cc(C)nc2sc3c(=O)n(Cc4ccco4)nnc3c12
inactive: growth inhibition [1] -8.08% | growth inhibition [2] -13.3% | viability increase [3] -1.93% | viability [4] 100% | viability [5] 90.7% | inhibition [6] 4.2% | RAM network inhibition [7] 4.8%

Cn1c(=O)oc2cc(S(=O)(=O)N3CCCC(C(=O)N4CCn5c4nc4ccccc45)C3)ccc21 (stereo unspecified)
inactive: growth inhibition [1] -8.03% | growth inhibition [2] -7.74% | viability increase [3] -1.54% | viability [4] 77.7% | viability [5] 76.2% | inhibition [6] 0.695% | RAM network inhibition [7] 1.49%

CCOC(=O)C1=C(O)CSC1=Nc1ccc(Cl)cc1
inactive: growth inhibition [1] -7.6% | growth inhibition [2] -10.1% | viability increase [3] -1.62% | viability [4] 107% | viability [5] 99.8% | inhibition [6] 1.17% | RAM network inhibition [7] 7.14%

COc1ccc(-c2noc(Cc3cccs3)n2)cc1
inactive: growth inhibition [1] 0.04% | growth inhibition [2] 3.45% | viability increase [3] -2.47% | viability [4] 102% | viability [5] 93.3% | inhibition [6] 2.76% | RAM network inhibition [7] 4.89%

COc1ccc(OC)c(S(=O)(=O)n2nc(-c3ccccc3)cc2N)c1
inactive: growth inhibition [1] -6.75% | growth inhibition [2] -2.54% | viability increase [3] -2.02% | viability [4] 104% | viability [5] 103% | inhibition [6] 0.795% | RAM network inhibition [7] 1.93%

O=c1oc(-c2cccs2)nc2sc3c(c12)CCCCC3
inactive: growth inhibition [1] -8.22% | growth inhibition [2] -6.44% | viability increase [3] 1.51% | viability [4] 89% | viability [5] 80.3% | inhibition [6] 1.86% | RAM network inhibition [7] 4.13%

CC1CC(C)CN(S(=O)(=O)c2ccc(NC(=O)C3COc4ccccc4O3)cc2)C1 (stereo unspecified)
inactive: growth inhibition [1] -14.1% | growth inhibition [2] -24.7% | viability increase [3] -7.35% | viability [4] 53.9% | viability [5] 54.7% | inhibition [6] 3.38% | RAM network inhibition [7] 2.76%

Nc1ccc(-c2nc3ccccc3[nH]2)cc1
inactive: growth inhibition [1] -6.98% | growth inhibition [2] -10.1% | viability increase [3] -3.12% | viability [4] 97.3% | viability [5] 87.8% | inhibition [6] 2.31% | RAM network inhibition [7] 4.57%

O=C(O)CCC(=O)N1CCc2cc(S(=O)(=O)Nc3ccc4c(c3)OCCO4)ccc21
inactive: growth inhibition [1] -4.35% | growth inhibition [2] -7.19% | viability increase [3] -1.45% | viability [4] 94% | viability [5] 96.3% | inhibition [6] 0.535% | RAM network inhibition [7] -1.56%

COc1ccc(C)cc1NC(=O)CN(c1ccc(F)cc1)S(C)(=O)=O
inactive: growth inhibition [1] -20.5% | growth inhibition [2] -18.5% | viability increase [3] -1.76% | viability [4] 92.4% | viability [5] 103% | inhibition [6] 1.31% | RAM network inhibition [7] 4.09%
